According to ChEMBL document CHEMBL3758106, “Antitumor Activity of Americanin A Isolated from the Seeds of Phytolacca americana by Regulating the ATM/ATR Signaling Pathway and the Skp2-p27 Axis in Human Colon Cancer Cells” (J Nat Prod, 2015):
Active and inactive are the calls of the source. The rule behind the calls is not given here.

Tests used:
HCT-116 [1] = assay: Induction of apoptosis in human HCT116 cells assessed as decrease in Bcl2 expression at 7.5 to 30 uM after 48 hrs by Western blot analysis; type: functional, cell-based
In short: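 HCT116 cells exposed 48 h; Western blot of RIPA lysates (BCA quantification, SDS-PAGE, PVDF, overnight primary antibodies at 4 °C, HRP secondary, ECL).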

HCT-116 [2] = assay: Induction of reactive oxygen species in human HCT116 cells at 30 uM after 48 hrs by DCFH-DA staining-based flow cytometric analysis in presence of NAC (reference value: 5.1%); type: functional
In short: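 HCT116 cells seeded overnight, then exposed to test compounds, alone or with NAC, for 48 h in complete medium. Loaded with 20 μM DCFH-DA for 30 min; intracellular ROS in 20 000 cells per group read by flow cytometry as histograms.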

HCT-116 [3] = assay: Induction of apoptosis in human HCT116 cells assessed as dead cells at 30 uM after 48 hrs by annexin V-FITC/propidium iodide staining-based flow cytometric analysis (reference value: 4.2%); type: functional
HCT-116 [4] = assay: Induction of apoptosis in human HCT116 cells assessed as cleaved caspase 8 level at 30 uM up to 24 hrs by Western blot analysis; type: functional, cell-based
Mus musculus [5] = assay: Toxicity in nude mouse at 5 to 10 mg/kg, ip administered 3 times per week measured on day 41; type: organism-based; details: in vivo
In short: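 Nude mice implanted s.c. in the flank with 2 × 10^6 HCT116 cells. Once tumors reached about 120 mm3, mice were randomized, six per group, to vehicle or compound at 5 or 10 mg/kg ip (200 μL) three times weekly; irinotecan 10 mg/kg ip once weekly as reference. Body weight recorded twice weekly to assess toxicity; study ended day 41.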

HCT-116 [6] = assay: Induction of cell cycle arrest in human HCT116 cells assessed as accumulation at sub-G1 phase at 30 uM after 24 hrs by propidium iodide staining-based flow cytometric analysis in presence of RNase A (reference value: 1.5%); type: functional
[7] = Downregulation of phosphorylated cyclin B1 at Ser147 expression in human HCT116 cells at 7.5 to 30 uM after 24 hrs by Western blot analysis; type: functional, cell-based; details: HCT-116
In short: (§1)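 HCT116 cells exposed 24 h in complete medium; lysed in RIPA buffer (pH 8.0), protein by BCA, equal loads run on 8–13% SDS-PAGE, PVDF transfer, blocked in 5% BSA/TBST, primary antibodies overnight at 4 °C, HRP secondaries 2 h RT, ECL detection; β-actin as loading control.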

[8] = Downregulation of CDK2 expression in human HCT116 cells at 7.5 to 30 uM after 24 hrs by Western blot analysis; type: functional, cell-based; details: HCT-116; in short: as §1
[9] = Downregulation of phosphorylated ATM expression in human HCT116 cells at 30 uM after 1 hr by Western blot analysis; type: functional, cell-based; details: HCT-116, TDE = time-dependent effect
In short: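 HCT116 cells exposed for 1 h in complete medium; RIPA lysates quantified by BCA, equal protein separated on 8–13% SDS-PAGE, transferred to PVDF, probed with primary antibodies overnight at 4 °C and HRP secondaries, chemiluminescence read-out.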

[10] = Antiproliferative activity against p53-null human HCT116 cells assessed as cell viability after 72 hrs by SRB assay; type: functional, cell-based; details: HCT-116, 72 h
In short: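 p53 wild-type and p53-null HCT116 cells in 96-well plates treated 72 h; SRB assay (TCA fix, SRB stain, Tris pH 10.0 solubilisation, A515); viability vs solvent control, IC50 by nonlinear regression.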

HCT-116 [11] = assay: Increase in p27 expression in human HCT116 cells after 24 hrs by western blot analysis; type: functional, cell-based; in short: as §1
[12] = Decrease in phosphorylated p27 expression at Thr187 in human HCT116 cells after 24 hrs by western blot analysis; type: functional, cell-based; details: HCT-116; in short: as §1
[13] = molecular target: S-phase kinase-associated protein 1/2 (Homo sapiens) (UniProt Q13309+P63208); assay: Inhibition of Skp2/Skp1 protein interaction in human HCT116 cells after 24 hrs by immunoprecipitation assay; type: cell-based; details: HCT-116
In short: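 Protein measured by Bradford. Equal protein incubated with Protein G sepharose and the capture antibody (anti-p53, anti-Cul-1 or anti-Skp2) overnight at 4 °C. Bead eluates boiled in Laemmli/2-mercaptoethanol and analysed by Western blot.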

HCT-116 [14] = assay: Induction of cell cycle arrest in human HCT116 cells assessed as accumulation at G0/G1 phase at 7.5 uM after 48 hrs by propidium iodide staining-based flow cytometric analysis in presence of RNase A (reference value: 54.3%); type: functional
HCT-116 [15] = assay: Induction of cell cycle arrest in human HCT116 cells assessed as accumulation at S phase at 7.5 uM after 48 hrs by propidium iodide staining-based flow cytometric analysis in presence of RNase A (reference value: 16.2%); type: functional
[16] = (§2) Antiproliferative activity against human HCT116 cells after 24 to 72 hrs by SRB assay; type: functional, cell-based; details: HCT-116
In short: (§3)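 Cells grown in 96-well plates (RPMI 1640; MRC-5 in MEM, 10% FBS, antibiotics) with compound […]; fixed in 10% TCA 30 min at 4 °C, stained 0.4% SRB in 1% acetic acid 1 h, dye dissolved in 10 mM Tris pH 10.0, A515 read; viability as % of solvent control, IC50 by nonlinear regression; mean of three independent experiments.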

HCT-116 [17] = assay: as §2; type: functional, cell-based; in short: as §3
Mus musculus [18] = assay: Downregulation of Skp2 in human HCT116 cells xenografted in nude mouse at 5 to 10 mg/kg, ip administered 3 times per week measured on day 41 by Western blot analysis; type: functional, organism-based; details: HCT-116
In short: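 Excised frozen xenograft tumours homogenised in lysis buffer; protein by Bradford assay, then Western blotting for Skp2 with β-actin as control.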

Mus musculus [19] = assay: Upregulation of p27 in human HCT116 cells xenografted in nude mouse at 5 to 10 mg/kg, ip administered 3 times per week measured on day 41 by H and E staining-based phase contrast microscopic analysis; type: functional, organism-based; details: HCT-116
In short: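 Tumors excised from the xenograft study (ip 5 or 10 mg/kg three times weekly, day 41) were formalin-fixed and paraffin-embedded. Sections were probed with antibody, detected by LSAB/HRP, counterstained with H&E and photographed under an inverted phase-contrast microscope.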

Mus musculus [20] = assay: Downregulation of Skp2 in human HCT116 cells xenografted in nude mouse at 5 to 10 mg/kg, ip administered 3 times per week measured on day 41 by […]; type: functional, organism-based; details: HCT-116
In short: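 Formalin-fixed, paraffin-embedded xenograft sections (mice dosed ip three times weekly) probed with antibodies, detected by LSAB/HRP, counterstained with H&E, imaged by inverted phase-contrast microscopy.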

HCT-116 [21] = assay: Antiproliferative activity against human HCT116 cells after 5 to 40 uM by SRB assay; type: functional, cell-based; details: TDE = time-dependent effect
HCT-116 [22] = assay: Induction of morphological change in human HCT116 cells assessed as appearance of rounded cells at 30 uM after 24 to 48 hrs by phase contrast microscopic analysis; type: functional, cell-based
In short: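 HCT116 cells incubated with compound for 24 h, then viewed and photographed under phase-contrast microscopy; also examined at 48 h.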

HCT-116 [23] = assay: Induction of cell cycle arrest in human HCT116 cells assessed as accumulation at G2/M phase at 7.5 uM after 24 hrs by propidium iodide staining-based flow cytometric analysis in presence of RNase A (reference value: 20.6%); type: functional

Sequence of S-phase kinase-associated protein 1/2 (Homo sapiens) (P63208 whole entry, looked up): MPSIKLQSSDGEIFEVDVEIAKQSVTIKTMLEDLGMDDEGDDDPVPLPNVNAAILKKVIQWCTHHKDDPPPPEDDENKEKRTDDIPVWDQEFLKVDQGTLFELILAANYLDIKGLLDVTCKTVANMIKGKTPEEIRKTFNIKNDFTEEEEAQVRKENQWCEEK
Sequence of S-phase kinase-associated protein 1/2 (Homo sapiens) (Q13309 whole entry, looked up): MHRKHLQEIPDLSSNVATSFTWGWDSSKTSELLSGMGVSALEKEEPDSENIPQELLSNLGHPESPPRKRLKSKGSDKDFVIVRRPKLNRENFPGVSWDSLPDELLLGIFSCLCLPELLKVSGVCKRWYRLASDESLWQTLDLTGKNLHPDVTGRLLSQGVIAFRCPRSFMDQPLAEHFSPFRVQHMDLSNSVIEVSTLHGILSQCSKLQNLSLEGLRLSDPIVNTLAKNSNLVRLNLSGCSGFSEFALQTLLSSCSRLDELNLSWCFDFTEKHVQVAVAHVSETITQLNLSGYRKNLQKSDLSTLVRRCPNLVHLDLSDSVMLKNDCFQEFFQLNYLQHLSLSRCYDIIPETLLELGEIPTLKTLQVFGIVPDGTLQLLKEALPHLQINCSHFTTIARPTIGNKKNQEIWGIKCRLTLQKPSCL

Q: With `O=C/C=C/c1ccc2c(c1)O[C@@H](CO)[C@H](c1ccc(O)c(O)c1)O2` [AMERICANIN A] as the molecule, how does the Activity (HCT-116 [1]) read?
A: Active

Q: What about the Activity (HCT-116 [2]) of the same molecule?
A: 9.9%

Q: What about the Activity (HCT-116 [3]) of the same molecule?
A: 5.1%

Q: And the Activity (HCT-116 [4])?
A: Active

Q: What about the Activity (Mus musculus [5]) of the same molecule?
A: Non-toxic

Q: And the Activity (HCT-116 [6])?
A: 4%

Q: What about the Activity [7] of the same molecule?
A: Active

Q: What about the Activity [8] of the same molecule?
A: Active

Q: What about the Activity [9] of the same molecule?
A: tde

Q: And the IC50 [10]?
A: 7.8 µM

Q: And the Activity (HCT-116 [11])?
A: Dose-dependent effect

Q: What about the Activity [12] of the same molecule?
A: Active

Q: What about the inhibition [13] of the same molecule?
A: inactive

Q: What about the Activity (HCT-116 [14]) of the same molecule?
A: 55.2%

Q: What about the Activity (HCT-116 [15]) of the same molecule?
A: 13.5%

Q: What about the IC50 [16] of the same molecule?
A: 7.6 µM

Q: And the Activity (HCT-116 [17])?
A: Dose-dependent effect

Q: And the Activity (Mus musculus [18])?
A: Active

Q: What about the Activity (Mus musculus [19]) of the same molecule?
A: Active

Q: And the Activity (Mus musculus [20])?
A: Active

Q: And the Activity (HCT-116 [21])?
A: tde

Q: And the Activity (HCT-116 [22])?
A: Active

Q: And the Activity (HCT-116 [23])?
A: 27.5%
